KCC2 mod = KCC2 (human) Cl- transport modulation | Q9H2X9 | KCC2 cells, thallium flux FluoZin-2 fluorescence | B-score of Tl+ flux slope (higher = more flux/activation; lower = inhibition) at 10 µM | 2.2% of 190,000 active | AID 1456;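 active means thallium flux slope and its plate-corrected score both differing from the plate sample mean at a set confidence after two filtering rounds, in either direction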;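 further: slope of fluorescence scaled to starting intensity during 10 to 20 s after thallium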
Target sequence (Q9H2X9 whole entry, looked up): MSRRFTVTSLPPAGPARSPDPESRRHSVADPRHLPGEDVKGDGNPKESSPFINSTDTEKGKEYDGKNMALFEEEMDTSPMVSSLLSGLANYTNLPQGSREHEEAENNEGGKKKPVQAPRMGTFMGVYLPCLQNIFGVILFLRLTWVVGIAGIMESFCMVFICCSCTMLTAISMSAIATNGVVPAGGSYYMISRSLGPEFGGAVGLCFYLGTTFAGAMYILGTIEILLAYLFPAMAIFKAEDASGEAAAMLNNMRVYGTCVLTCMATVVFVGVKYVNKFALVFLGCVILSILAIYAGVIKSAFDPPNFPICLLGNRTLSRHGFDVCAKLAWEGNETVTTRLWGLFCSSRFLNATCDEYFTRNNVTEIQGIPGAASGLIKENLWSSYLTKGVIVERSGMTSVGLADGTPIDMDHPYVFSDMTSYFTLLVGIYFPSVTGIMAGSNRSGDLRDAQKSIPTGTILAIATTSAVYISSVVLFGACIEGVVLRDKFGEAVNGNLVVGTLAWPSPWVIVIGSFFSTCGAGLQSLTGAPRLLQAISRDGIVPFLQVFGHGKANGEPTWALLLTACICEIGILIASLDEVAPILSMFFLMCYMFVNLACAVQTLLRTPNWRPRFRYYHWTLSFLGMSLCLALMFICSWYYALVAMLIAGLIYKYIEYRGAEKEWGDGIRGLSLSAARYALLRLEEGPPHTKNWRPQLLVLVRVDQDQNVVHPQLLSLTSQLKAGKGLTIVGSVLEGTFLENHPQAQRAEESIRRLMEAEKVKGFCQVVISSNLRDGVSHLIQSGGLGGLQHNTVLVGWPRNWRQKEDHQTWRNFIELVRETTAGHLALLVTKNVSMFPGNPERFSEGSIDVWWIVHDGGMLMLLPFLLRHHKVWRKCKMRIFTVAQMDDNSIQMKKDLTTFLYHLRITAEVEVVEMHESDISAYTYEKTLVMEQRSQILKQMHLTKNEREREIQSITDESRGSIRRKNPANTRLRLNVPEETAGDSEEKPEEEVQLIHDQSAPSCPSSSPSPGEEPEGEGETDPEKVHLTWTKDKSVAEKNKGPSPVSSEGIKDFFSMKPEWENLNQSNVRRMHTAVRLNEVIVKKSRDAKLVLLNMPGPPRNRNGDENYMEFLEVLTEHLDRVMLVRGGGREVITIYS
Arbovirus inh = blocks arbovirus infection | arbovirus infection cell-based antiviral screen | inhibition, % at 10 µM | 0.37% of 200,000 active; in the data active means inhibition above about 30%
ROMK primary = modulates human ROMK potassium channel activity; P48048; Tet-inducible ROMK, thallium flux fluorescence; actives lie on both sides; B-score at 10 µM; 2% of 130,000 active;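 active means signal ratio slope over the read window, or its plate-corrected B-score, at least 3 SD from the plate mean, either direction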;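 further: B-score of the F/F0 ratio slope over 7 to 12 s after thallium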
Calpain2 inh = blocks pig calpain II enzyme activity. purified calpain II, fluorogenic peptide substrate, 30 min. inhibition, % at 16 µM. 0.37% of 220,000 active. AID 1236;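 active means inhibition above about 50%, limit read from the data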
Mdm2 ligase inh = blocks human Mdm2 ubiquitin ligase activity | Q00987 | cell-based MDM2 ubiquitination luciferase reporter, 2 h; 0 = plate control, 100 = twice control, blank-subtracted | signal enhancement, % at 5 µM | 0.11% of 210,000 active;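 active means signal enhancement of 30% or more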;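 further: luminescence tracks abundance of the self-degrading MDM2-luciferase fusion protein; higher signal means inhibition of MDM2 E3 ligase activity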
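Test system: mammalian cells stably expressing self-ubiquitinating, self-degrading MDM2 E3–luciferase fusion; Amount: 2000 cells in each well; Medium: DMEM; Schedule: 4 h settle plus 2 h compound, 37 °C; Technique: SteadyLite luciferase luminescence after 15 min room-temperature reagent incubation; Benchmarks: plate control and blank wells.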
PKD1 kinase inh = blocks activity of human protein kinase D1 | Q15139 | PKD1 kinase fluorescence polarization assay | inhibition, % (no concentration beside the values) | 0.056% of 200,000 active; in the data active means inhibition above about 50%
KCC2 sec1 = confirmation of human KCC2 transport modulators | shares compounds with KCC2 mod | HEK293-KCC2, thallium flux, FluoZin2 fluorescence; hits give high values | normalised thallium flux (F/F0 slope) at 10 µM | 15% of 3,700 active | AID 1713;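 active means thallium flux slope above the same plate's solvent-only control mean plus 3 SD; inconclusive means the two replicate wells disagree; inactive means no significant difference from solvent-only control wells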
KCC2 bumet counter = thallium flux despite bumetanide block in KCC2 cells, secondary assay 3; 49% of 3,700 active; shares compounds with KCC2 mod; normalized thallium flux at 10 µM; HEK293-KCC2 + bumetanide/ouabain, thallium flux FluoZin2; hits give high values;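 active means thallium entry rate above the same plate's blocked-transporter control wells by more than 3 SD; inconclusive means the two repeat wells disagree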;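 further: raw slope of fluorescence over initial fluorescence between 10 and 20 s after thallium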
KCC2 sec2 = confirmation of human KCC2 transport modulators; shares compounds with KCC2 mod; 23% of 3,700 active; HEK293-KCC2, thallium flux FluoZin2 fluorescence; actives lie on both sides; F/F0 rise rate, 10–20 s post-thallium; normalized thallium flux at 10 µM; AID 1715;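 active means thallium flux slope more than 3 SD above or below the plate's solvent-only control mean, mostly below; inconclusive means the two repeat wells disagreed; inactive means no significant shift from solvent-only controls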;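 further: raw slope with 0.1% DMSO as baseline and bumetanide as block control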
HEK counter1 = counter-screen for KCC2 modulators: effect in parental HEK293 cells; shares compounds with KCC2 mod; thallium flux FluoZin2, ouabain; baseline-ratio fluorescence slope, 10–20 s after thallium; thallium flux rate (normalised fluorescence) at 10 µM; 46% of 3,700 active;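 active means thallium flux rate significantly above the same plate's solvent-only control wells, beyond their mean plus 3 SD; inconclusive means the two replicate wells gave conflicting results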
KCC2 ouabain = confirmation of human KCC2 modulators with ouabain; 48% of 3,700 active; AID 1717; HEK293-KCC2, thallium flux FluoZin2 fluorescence; bidirectional: low = inhibitor, high = activator; shares compounds with KCC2 mod; raw Tl+ flux slope (below DMSO = inhibition, above = activation) at 10 µM;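 active means thallium flux slope beyond 3 SD from same-plate DMSO control mean in most replicates, usually higher, sometimes lower; inconclusive means repeat tests gave conflicting results; inactive means no significant difference from controls in most replicates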;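 further: slope of initial-normalized fluorescence between seconds 10 and 20 after thallium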
HEK293 Tl flux2 = acts in parental HEK cells, second KCC2 counter-screen; shares compounds with KCC2 mod; HEK293 parental, thallium flux FluoZin-2 fluorescence slope; thallium flux slope at 10 µM; 33% of 3,700 active;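 active means thallium flux slope above the same plate's solvent-control mean plus 3 SD in both duplicate wells; inconclusive means duplicate wells that disagreed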;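 further: run without ouabain in cells lacking the KCC2 cotransporter; slope of fluorescence scaled to its starting value between 10 and 20 s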
The depositor's hits bear a star; ? = inconclusive; / = no result shown. Most compounds without a hit are left out; they make up all but 3.7% or so of the library.

SMILES	KCC2 mod	Arbovirus inh	ROMK primary	Calpain2 inh	Mdm2 ligase inh	PKD1 kinase inh	KCC2 sec1	KCC2 bumet counter	KCC2 sec2	HEK counter1	KCC2 ouabain	HEK293 Tl flux2
COn1c(SC(C)C)nc2ccccc2c1=O	0.23	-7	/	17	6	1	/	/	/	/	/	/
Cc1ccccc1N1CCN(C(=O)c2ccccc2NC(=O)c2ccccc2C(=O)O)CC1	/	1	0.2	-19	6	2	/	/	/	/	/	/
COc1ccc(C2C(C(N)=O)=C(C)Nc3nc(-c4ccccc4)nn32)cc1OC (stereo unspecified)	5.5*	1	/	15	-27	2	0.0069	?	0.029	0.0082	0.019	?
COCCn1c(Cc2ccccc2)nnc1SCC(=O)N1CCCCC1C (stereo unspecified)	-0.73	5	-0.33	-19	-14	7	/	/	/	/	/	/
CCCCNC(=O)c1onc(CSc2cccc3ccccc23)c1C(=O)O	-4.8*	15	/	-113	-12	2	0.0073	0.006	0.029	?	0.018*	0.0094
N#Cc1ccc(C23CC4(C2)[C@H](CN(Cc2ccc(-c5ccccc5)cc2)[C@@H]4c2ccccc2)C3c2ccccc2)cc1 (stereo partly specified)	3.7*	/	/	-34	21	/	0.015	0.0049	0.026	0.0075	0.016	0.01
O=C(Nc1nc(-c2cccs2)cs1)c1ccc(Cl)s1	3.1*	-22	/	36	-25	-6	0.0085	0.015*	0.028	0.0086*	0.021	0.0098
CCOC(=O)N1CCN(C(=O)c2cccc(-n3c(=S)[nH]c4cc(Cl)ccc4c3=O)c2)CC1	/	16	-0.11	5	-9	2	0.0071	0.012*	?	0.017*	0.025*	0.02*
CCOc1cc(CNCCc2ccc(S(N)(=O)=O)cc2)cc(Cl)c1OCc1ccccc1	/	-32	-2.3	26	-7	5	?	0.0046	0.031	0.0081	0.017	0.011
CCC(=O)Nc1nc2ccccc2n1CCN1CCOCC1	/	5	0.36	-5	4	-9	/	/	/	/	/	/
Cc1nn(C)cc1/C=C1\SC(=S)NC1=O	0.21	-1	-0.74	-1	-9	6	/	/	/	/	/	/
O=C(O)c1cccc(N2C(=S)N=C(Nc3ccccc3)C23CCCCC3)c1	-1.9	2	0.12	-15	5	-2	/	/	/	/	/	/
Cc1cccc(OCc2n[nH]c(=S)o2)c1	-4.8	8	0.67	7	-10	-8	/	/	/	/	/	/
O=S(=O)(NC1CCCC1)c1cccc(S(=O)(=O)N2CCC(n3nnc4ccccc43)CC2)c1	/	-7	0.76	-121	17	-6	0.018	0.0048	?	0.0067	0.013	0.01
Cc1cccc(C2N=C(N)Nc3nc4ccccc4n32)c1 (stereo unspecified)	0.17	/	/	-54	4	/	/	/	/	/	/	/
CC(=O)CSc1nnc2c3ccccc3nc(C(C)(C)C)n12	1.5	-14	/	-13	0	2	/	/	/	/	/	/
CCCc1c(-c2ccc(O)cc2)nn(-c2ccc(O)cc2)c1-c1ccc(O)cc1	-2.5*	/	/	9	-2	/	0.0072	0.0046	0.033	?	0.019	0.01
Cc1sc2nc(SCc3nnc(-c4cccs4)o3)n(C3CCCC3)c(=O)c2c1C	10*	2	0.27	-11	-8	-6	0.017*	0.046*	0.034	0.019*	0.031	0.014*
O=C(Cn1cnc2scc(-c3ccc(F)cc3)c2c1=O)N1CCOCC1	0.097	3	1.1	-32	-9	-8	/	/	/	/	/	/
N/C(=N\O)c1ccccc1N1CCCCC1	-0.22	-2	0.25	11	-20	-5	/	/	/	/	/	/
O=C(C1CCCN(S(=O)(=O)c2cccc3nsnc23)C1)N1CCc2ccccc21 (stereo unspecified)	/	6	-1.4	-9	-16	-3	0.0065	0.0071	0.031	?	0.024	0.011
CCOC(=O)c1cc(-c2ccc(Cl)cc2)nc2onc(C)c12	/	1	-0.051	-2	-9	-7	0.0075	0.0046	0.029	0.0078	0.019	0.011
O=C1c2ccccc2C(=O)N1CCCCN(C(=O)c1ccc(Cl)s1)c1ccc(Cl)cc1	-0.031	-11	-0.51	8	4	-4	/	/	/	/	/	/
CCCOc1ccc(C(=O)NNC(=S)NC(=O)c2ccco2)cc1	97*	/	/	16	-24	/	0.007	0.0048	0.084*	0.086*	?	0.084*
CC1=NN(C(=O)c2ccc(Br)cc2)C(O)(C(F)(F)OC(F)(F)F)C1 (stereo unspecified)	6.1*	-6	-0.052	25	-11	1	0.0094	0.0099*	0.031	0.0088*	0.029*	?
SMILES	KCC2 mod	Arbovirus inh	ROMK primary	Calpain2 inh	Mdm2 ligase inh	PKD1 kinase inh	KCC2 sec1	KCC2 bumet counter	KCC2 sec2	HEK counter1	KCC2 ouabain	HEK293 Tl flux2
O=C(Nc1ccc(CN2CCOCC2)cc1)c1cc2ccccc2o1	-0.76	3	/	-2	-49	-4	/	/	/	/	/	/
Cc1nc2ccc3nc(NC(=O)C4COc5ccccc5O4)sc3c2s1 (stereo unspecified)	5.7*	1	/	-45	-74	-4	0.0066	0.013*	0.031	0.011*	?	0.014*
COc1cc(NC(=O)c2ccc(F)cc2)c(OC)cc1Cl	0.55	-3	0.99	14	-3	3	/	/	/	/	/	/
C/C(=N/NC(=O)c1cc(-c2ccc(Cl)s2)[nH]n1)c1ccco1	10*	/	-0.03	18	2	/	0.0077	0.0096*	0.029	0.013*	0.021	?
COc1ccc(-c2nnc(NC(=O)c3cc(Cl)ccc3Cl)o2)cc1	23*	-9	/	-9	-8	1	0.0072	0.055*	0.044*	0.039*	0.05*	0.031*
Oc1[nH]c2ccc(Br)cc2c1N=NC(=S)Nc1ccc(F)cc1	25*	/	2.4	8	-16	/	0.0062	0.033*	?	0.015*	0.031*	0.018*
Cc1ccc(NC(=O)NC(=O)CN2C(=O)NC3(CCCCCCC3)C2=O)c(C)c1	-5.5*	-4	/	-11	7	4	0.0099	0.0074	0.035	0.0047	0.02	0.012
COc1ccc(SC[C@H](CC(C)C)N2CCN(CCc3ccccc3)CCC2=O)cc1	-4.6*	/	/	14	17	/	0.0061	0.0036	?	0.0058*	0.013*	0.0087

Screening results as filed in PubChem.
